PAX8 inh HTS = inhibitors of PAX8-driven TPO luciferase reporter, primary screen, RMG-I cells, single concentration; SteadyGlo, 24 h; inhibition, % at 12.6 µM; actives 1.2% (n = 360,000); AID 652154, 2013;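 active = mean replicate inhibition at least 60% with every replicate also reaching 60%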;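 note: luciferase light reporting Pax8 driven TPO promoter activity; plate controls were median of neutral control wells for no effect and mitoxantrone controls for full effect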
FN deposit inh = inhibitors of fibronectin matrix deposition, primary screen, AH1F cells, Alexa488-fibronectin fluorescence, plate reader; inhibition, % at 12.6 µM; AH1F fibroblasts, overnight; actives 0.086% (n = 350,000);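 active = mean inhibition across replicates of 30% or more, regardless of how many single replicates reach that level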;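 note: positive control wells lacked labelled fibronectin entirely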
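Material: AH1F fibroblast monolayer depositing Alexa488-labelled fibronectin into matrix / Amount: 10000 AH1F cells per well / Signal: fluorescence 485/525 nm / Medium: DMEM, 2% serum / Compound: single dose, pinned / Incubation: 1 h cell adhesion before compound, then overnight fibronectin incubation / Reagent: Alexa488-FN, 24 nM final / Read-out: inhibition of fibronectin deposition signal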
F508del corr = F508del CFTR correction, initial screen, CFBE line, single point; CFBE cells, YFP halide quenching; stimulated with forskolin plus potentiator P3; % fluorescence drop versus neutral controls; activity (quench increase), % at 7.58 µM; actives 0.36% (n = 350,000);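 active = mean added fluorescence quench of at least 8% versus neutral control, with both replicates also reaching 8%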;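 note: cells transiently co-express mutant CFTR-F508del with the halide-sensitive YFP; corrector assay measuring rescue of mutant channel to the surface after 24 h compound exposure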
EWS-Fli block = EWS/Fli-driven NR0B1 reporter inhibitors, primary screen, A673 cells, NR0B1 luciferase, luminescence, MLPCN library; viability-normalised; inhibition, % at 12.6 µM; actives 0.67% (n = 350,000);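 active = mean inhibition of at least 50% after viability correction, with every replicate also passing that limit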;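 note: firefly luciferase signal divided by Alamar Blue viability fluorescence both relative to DMSO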
PGC1a acetyl inh = inhibitors of PGC1a acetylation signal, primary screen, cell-based, U2OS, AlphaScreen, inhibitor mode; actives 0.17% (n = 350,000); inhibition, % at 15.6 µM; AlphaScreen anti-acetyl-lysine; with virally co-expressed GCN5 acetyltransferase;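 active = every replicate shows inhibition of at least 40%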;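 note: 0% = neutral control wells and 100% = positive control wells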
Env fusion inh = inhibitors of HIV-1 Env-driven cell-cell fusion, primary screen, HeLa-JRFL effector, CEM21 target cells, luciferase | inhibition, % at 12.3 µM | actives 1.1% (n = 360,000);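 active = mean replicate inhibition score of at least 50 and every replicate individually at or above 50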;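 note: 0% = plate neutral controls and 100% = maraviroc near 300 nM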
DNA binder FP = DNA binders by acridine orange displacement, dose response, counter-screen for EWS/Fli inhibitor project, biochemical, fluorescence polarization, cherry-pick | shares compounds with EWS-Fli block | salmon sperm DNA acridine orange fluorescence polarization | AC35, µM (series often up to 68 µM), inactives show top-dose activity change, negative = DNA binding | actives 2% (n = 640) | AID 720586, 2013;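 active = fitted curve reaches a 35% signal fall AC35 below twice the sample's top valid tested dose, actives reach about 48 µM in these data; inactive = the rest, including activity in the rising direction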;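 note: lower polarization ratio signals compound binding to DNA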
Active calls of the source: *; x = no result given; ! = a repeat was not active; [ ] = dose if it differs, or a comment. Shown are actives, neighbours in structure and some others; about 2.3% of the full set was active somewhere.

SMILES	PAX8 inh HTS	FN deposit inh	F508del corr	EWS-Fli block	PGC1a acetyl inh	Env fusion inh	DNA binder FP
COc1ccc(N=C(NN)c2ccc3ccccc3n2)cc1	x	2	1	72*	-20	25	-1%
CCCCNC(=O)C(c1ccc(OCC(=O)OC)c(C(=O)OC)c1)N(CCOC)C(=O)CCCCCN1C(=O)NC(c2ccc(-c3ccccc3)cc2)C(C(=O)OCc2ccccc2)=C1C (stereo not drawn)	37	21	0	59*	x	-27	-4%
COc1ccc(S(=O)(=O)N2CC[C@@H]3[C@@H](CO)Nc4ccc(-c5ccc(C#N)cc5)cc4[C@@H]32)cc1	63*	9	9.7*	60*	12	x	-9%
O=C(C1CC1)N1CCCCN2[C@@H](CO)[C@@H](c3ccc(-c4ccncc4)cc3)[C@@H]2C1	-19	x	0	15	4	x	x
COc1ccccc1CNC(=O)C[C@H]1C[C@H]2c3cc(NC(=O)NC4CCCC4)ccc3O[C@H]2[C@H](CO)O1	10	8	-2	-1	-7	6[16.7 µM]	x
C[C@@H]1CN([C@@H](C)CO)C(=O)Cc2cc(NC(=O)CCC(F)(F)F)ccc2O[C@@H]1CN(C)Cc1ccccc1	4	x	1	-9	x	-2[16.7 µM]	x
O=C1c2ccccc2OC2(C=Cc3ccccc3O2)N1Cc1ccccc1 (stereo not drawn)	x	x	x	x	-12	x	x
Cc1cccc(/C=N/Nc2ccc3ccccc3n2)c1	54	x	-2	74*	x	-14	-1%
N#C[C@H]1N[C@H](CO)[C@H]1c1ccc(C#Cc2ccccc2F)cc1	-30	8	-1	53*	-16	x	4%
COc1ccc(NC(=O)c2cc3ccccc3oc2=O)cc1	-8	13	-3	76*	x	-130	-11%
C[C@@H]1CCCCO[C@@H](CN(C)CC2CCCCC2)[C@@H](C)CN([C@@H](C)CO)C(=O)c2cc(NS(=O)(=O)c3ccc(Cl)cc3)ccc2O1	34	x	0	10	-2	-9[16.7 µM]	x
CC1=NC(=O)C(N=Nc2cccc(C(=O)O)c2)N1c1ccccc1 (stereo not drawn)	x	x	0	64*	-6	x	8%
CC(=O)c1ccc(N=Nc2ccc(C)cc2)cc1	-81	x	x	52*	3	-66	-14%
COc1ccccc1-c1cn(CC[C@H]2CC[C@@H](NC(=O)C3CCCC3)[C@@H](CO)O2)nn1	x	-2	-2	57*	-6	x	-16%
Cc1c(Cl)cccc1NC(=O)CCC(=O)N/N=C/c1ccc[nH]1	-8	-3	0	58*	x	x	-13%
C[C@@H]1CN([C@@H](C)CO)C(=O)c2cc(-c3ccccc3F)cnc2O[C@@H]1CN(C)C	x	6	-2	-7	4	-26[16.7 µM]	x
COc1ccc(C2CC(c3ccccc3)=NN2C(=S)Nc2ccccc2)cc1 (stereo not drawn)	1	-3	3	-2	-2	-11	x
CCc1nnc(N/N=C/c2cc(Br)c(O)cc2O)n1N	4	1	x	3	-14	8	x
CCC(=O)N1C[C@H]2[C@@H](c3ccccc31)[C@H](CO)N2C(=O)Nc1ccccc1	-3	x	-1	-5	-4	x	x
COc1ccc(C2=Nn3c([n+](C)c4ccccc43)SC2)cc1	84*	0	0	53*	-15	30	-3%
O=C(NC1CCCCC1)[C@@H]1[C@@H](CO)[C@@H]2Cn3c(ccc(-c4ccccc4)c3=O)[C@H]1N2	x	-2	x	x	x	x	x
NC(Cc1ccc(C(F)(F)F)cc1)c1csc(NC(=O)Nc2ccccc2Cc2ccccc2)n1 (stereo not drawn)	-7	-13	4	56*	-16	82*	-9%
CC(C)NC(=O)N1C[C@@H]2[C@H](c3ccccc31)[C@@H](CO)N2C(=O)c1ccccn1	-30	x	0	-4	-2	x	x
